In the library only some 6.8% were active in any assay of this set; here they are far more common.
PHOSPHO1 block: PHOSPHO1 (human) inhibition | inhibition, % at 13.3 µM | recombinant PHOSPHO1, absorbance phosphatase assay | Q8TCT1 | actives 1.1% (n = 290,000) | AID 1565; in the data active = inhibition above about 60%
Target sequence (Q8TCT1 whole entry, looked up): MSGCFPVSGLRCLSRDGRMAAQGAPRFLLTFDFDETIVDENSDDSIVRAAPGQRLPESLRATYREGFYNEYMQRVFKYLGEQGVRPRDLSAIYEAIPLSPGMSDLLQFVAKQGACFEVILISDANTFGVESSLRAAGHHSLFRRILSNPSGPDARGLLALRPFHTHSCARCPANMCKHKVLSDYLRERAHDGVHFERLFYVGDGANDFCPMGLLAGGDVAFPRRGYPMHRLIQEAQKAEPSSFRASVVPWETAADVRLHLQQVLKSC
HSF1 activator: increases HSF-1 driven luciferase reporter signal; NIH3T3-HGL HSF-1 luciferase reporter, MG132, 8 h; 100% = twice DMSO control signal; AID 504408; actives 1.7% (n = 300,000); activation, % at 9 µM;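 active = mean replicate activation of at least 50% with a set share of replicates each reaching 50%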;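 note: 0% = median of the neutral control wells and 100% = twice that signal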
ALR inh: human ALR oxidase inhibition via reduced H2O2; P55789; purified ALR, DTT oxidation, H2O2 HRP-luminol luminescence; inhibition, % (no concentration beside the values); actives 3.8% (n = 290,000); AID 485317;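 active = mean replicate inhibition above about 79%, with every replicate also reaching it, limit read from the data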
Target sequence (P55789 whole entry, looked up): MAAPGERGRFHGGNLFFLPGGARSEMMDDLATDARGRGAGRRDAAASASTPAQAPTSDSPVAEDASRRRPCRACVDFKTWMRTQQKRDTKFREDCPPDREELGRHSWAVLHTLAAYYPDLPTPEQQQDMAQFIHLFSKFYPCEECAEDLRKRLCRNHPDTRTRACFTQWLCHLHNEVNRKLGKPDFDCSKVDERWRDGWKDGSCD
HCV core dimer: HCV core protein dimerization inhibition | actives 0.33% (n = 300,000) | AID 1899 | TR-FRET GST/Flag-core106 dimerization, 1536-well | inhibition, % at 5 µM;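 active = inhibition above the mean of all tested compounds plus 3 SD, set per screening campaign, cut at about 45% in these data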
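Assay system: GST-tagged and Flag-tagged HCV core protein residues 1-106 / Times: compound-protein-antibody incubation 4 h at 22.5 °C / Signal: time-resolved FRET, ex 340 nm, em 617 and 671 nm / Evaluation: % inhibition based on acceptor/donor emission ratio / Benchmarks: wells lacking GST-core106 and wells with excess unlabelled core106 / Repeats: singlicate, one well per compound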
AI-2 QS mod: modulators of Vibrio harveyi AI-2 quorum sensing system. activity change, % at 7.5 µM. actives 0.4% (n = 300,000). Vibrio harveyi JMH597 AI-2 luminescence/OD600 ratio, 9 h; active compounds read low; strain lacks LuxN and CqsS sensors; 0 = neutral-control median; in the data active = activity change below about -75%, passing the limit was not always enough;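 note: luminescence divided by OD600 gain over 9 h not by final OD600 alone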
HSF1 inh: HSF1 inhibition | NIH3T3-HGL HSE-luciferase, MG132-induced, luminescence 8 h; active compounds read low | activity change, negative = inhibition, % at 7.5 µM (by protocol) | actives 0.77% (n = 300,000);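 active = more than half of replicate wells show activity change below -50%, luminescence cut by over half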;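 note: luciferase reports HSF-1 transcriptional activity via heat shock element; 0% = median of DMSO wells and -100% = zero luminescence signal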
Numbers without * were called inactive; nt = no result shown.

SMILES | PHOSPHO1 block | HSF1 activator | ALR inh | HCV core dimer | AI-2 QS mod | HSF1 inh
COc1ccc(/C=C2\CN(Cc3ccccc3)C/C(=C\c3ccc(OC)cc3)C2=O)cc1 | -15.4 | nt | nt | 6.0 | nt | nt
Brc1cc(Br)c2ncnc(N3CCCCC3)c2c1 | -2.2 | -0.8 | 9.8 | 60.7* | 7.5 | -5.5
Nc1ccc2nc(CCc3ccccc3)[nH]c2c1 | -41.4 | 31.1 | 98.8* | 1.1 | 26.1 | 10.7
Cc1ccccc1OCC(=O)Nc1ccc(S(=O)(=O)Nc2ccccn2)cc1 | 0.3 | 17.5 | 98.5* | 16.9 | -25.4 | 4.2
COc1ccc(/C=N/NC(=O)c2nn(-c3ccccc3)c(=O)c3c(N)scc23)cc1 | 3.4 | 11.9 | -59.6 | 43.2 | 23.9 | 5.6
COc1cc(C(C(=O)NCC2CCCO2)N(C(=O)Cn2nnc3ccccc32)c2ccc(C(C)=O)cc2)ccc1O (stereo not drawn) | 26.1 | -4.2 | 24.5 | -9.8 | -2.0 | 3.1
COc1ccc(C/C(C)=N/NC(=S)Nc2ccccc2F)cc1 | 12.0 | -69.5 | 34.2 | 0.8 | -12.4 | -63.9*
CC(=O)OCC(OC(C)=O)C(OC(C)=O)C(OC(C)=O)C(=O)Nc1ccccc1 (stereo not drawn) | -7.5 | 4.2 | -31.7 | -1.8 | 0.2 | -5.7
Cc1cccc(N2CCN(Cc3cc(=O)n4ccsc4n3)CC2)c1C | 26.2 | 9.4 | 2.5 | 7.7 | 11.9 | -3.7
COc1ccc(CCN(C(=O)c2snc(C(N)=O)c2N)C(C)C(=O)NC2CCCCC2)cc1OC (stereo not drawn) | 27.9 | 6.7 | -0.1 | 1.6 | 23.4 | -1.2
CC(C)(C)c1nnc2sc(SCCN3C(=O)c4ccccc4C3=O)nn2c1=O | -3.8 | 26.6 | 98.7* | -6.4 | 12.8 | -3.3
COc1ccc(NC(=O)CNC(=O)Cn2cnc3sc4c(c3c2=O)CCCC4)cc1OC | 32.4 | -10.6 | -3.1 | -3.1 | 24.6 | -5.7
COCCN=c1scc(-c2ccco2)n1/N=C/c1ccc(O)c(O)c1O | -72.7 | nt | 99.2* | 53.9* | nt | nt
CCn1c(CNC(=O)c2ccco2)nnc1SCC(=O)Nc1ccccc1Cl | 39.1 | -14.3 | nt | -2.4 | 5.0 | 1.0
CC(C)c1ccc(CNc2ccc(N3CCOCC3)cc2)cc1 | 13.2 | 2.1 | 98.5* | -13.8 | 16.1 | -6.5
COC(=O)c1ccc2[nH]c3c(c2c1)CC(C)CC3 (stereo not drawn) | nt | 5.7 | 92.5* | -3.1 | 21.1 | 4.1
CCN1CCCC1CNC(=O)CS(=O)(=O)Cc1nc(-c2ccccc2C)oc1C (stereo not drawn) | -26.1 | -7.7 | -3.1 | 3.8 | -8.6 | -1.3
Cc1ccccc1OC(C)C(=O)N1CCC(Cc2ccccc2)CC1 (stereo not drawn) | 67.8* | 0.2 | -2.2 | -1.8 | 1.3 | -7.3
COc1ccc(-c2nc3n(c(=O)c2C#N)CCS3)cc1 | 18.0 | 9.4 | -11.0 | -2.7 | 11.8 | -7.3
O=C(Cc1ccc(Cl)cc1)c1ccc(O)cc1 | -16.7 | 52.0* | -8.2 | -2.0 | 3.0 | 21.6
Brc1ccc(-c2ncc3ccccn23)cc1 | -5.6 | nt | 88.6* | 4.5 | 2.3 | nt
COc1ccc(-c2nn(-c3ccccc3)cc2/C=C(\C#N)C(N)=O)cc1[N+](=O)[O-] | 29.2 | 2.2 | 3.9 | 53.7* | 6.2 | 2.4
C(/C=C/c1ccccn1)=C\c1ccccc1 | nt | 60.9* | -7.6 | -11.1 | -13.3 | 21.7
Cc1cc(NS(=O)(=O)c2ccc(NC(=O)CCCOc3ccccc3C)cc2)nc(C)n1 | 26.9 | -13.4 | 98.8* | 26.9 | 11.2 | -5.4
Cc1c(C(C)CCCO)oc(=O)c2c1Oc1c(C)c(C(C)C[C@H](C)O)oc(=O)c1C2 (stereo partly drawn) | nt | nt | -2.8 | nt | nt | nt
SMILES | PHOSPHO1 block | HSF1 activator | ALR inh | HCV core dimer | AI-2 QS mod | HSF1 inh
CCOC(=O)Cc1csc(NC(=O)CN2CCN(c3ccccc3)CC2)n1 | 8.5 | -2.3 | nt | 4.7 | -0.6 | -8.7
CN(C(=O)COC(=O)/C=C/c1cccs1)C1CCCCC1 | nt | nt | -24.1 | nt | nt | nt
Cc1ccc(NC(=O)C(C)SCc2nc3sc(C)c(C)c3c(=O)[nH]2)nc1 (stereo not drawn) | nt | -8.9 | 98.7* | -5.5 | 26.5 | 4.3
Cc1cc(SCc2ccc(Cl)cc2Cl)nc(=O)[nH]1 | 30.2 | 5.6 | 98.0* | 9.5 | 20.8 | -3.0
CCN(c1ccc(OC)cc1)S(=O)(=O)c1nnc(NC(=O)COc2ccc(C)cc2)s1 | 22.6 | 20.0 | -8.3 | 56.1* | 34.5 | -4.0
O=C(COc1ccccc1)NC(=S)Nc1ccc(Br)cn1 | -5.5 | -12.5 | -2.2 | 0.2 | -12.6 | -5.3
Cc1cccc(N(C(=O)c2csnn2)C(C(=O)NCc2ccccc2)c2cccs2)c1 (stereo not drawn) | 35.1 | -3.2 | 0.6 | -1.5 | -10.0 | 2.4
O=C(NCC1CCCO1)C1CCCN1C(=O)Nc1ccc(Cl)cc1 (stereo not drawn) | 60.1* | 3.4 | -8.9 | -0.2 | 14.9 | -3.3
CCOC(=O)c1c(/N=C/C2=C(O)CCCC2=O)sc2c1CCCC2 | 26.6 | -22.7 | nt | -6.2 | -11.2 | -13.7
O=Nc1c(O)n(Cc2cccc(Cl)c2)c2ccccc12 | 33.0 | 4.7 | 0.6 | 1.2 | 20.5 | 1.0
CC(=O)Nc1cccc(NC(=O)CSc2nc(=O)n(CCN3CCOCC3)c3c2CCC3)c1 | nt | 6.7 | 97.3* | -1.8 | 23.9 | -3.0
Cc1ccnc(NC(NC(=O)C(C)C)(C(F)(F)F)C(F)(F)F)c1 | -10.6 | 2.3 | nt | 6.0 | 9.7 | -2.6
O=C(NCC(c1cccnc1)N1CCOCC1)c1ccc2c(c1)OCO2 (stereo not drawn) | -1.2 | 1.9 | nt | -6.7 | 10.6 | -7.8
Cc1cc(C)cc(N2CC(C(=O)NC3CCCCC3)CC2=O)c1 (stereo not drawn) | 27.0 | -1.6 | 1.8 | -1.6 | nt | -4.1
CC(=O)Nc1cccc(NC(=O)C2CC(=O)N(CCc3ccc(F)cc3)C2)c1 (stereo not drawn) | 36.6 | -10.9 | 3.4 | 4.7 | 27.1 | -5.6
O=C(COC(=O)/C=C/c1cc(Br)ccc1F)Nc1ccc2[nH]c(=O)[nH]c2c1 | nt | -3.0 | -3.7 | 6.8 | 0.1 | -3.8
COc1ccc(CN2CCNC(=O)C2CC(=O)NC2CC(C)(C)CC(C)(C)C2)cc1OC (stereo not drawn) | 17.0 | -78.5 | -3.2 | 7.3 | 17.7 | -70.4*
O=C(NCC1CCCO1)c1ccc(S(=O)(=O)Nc2ccccc2F)cc1 (stereo not drawn) | nt | -4.7 | 0.4 | 1.0 | 17.0 | 4.1
CCOC(=O)c1c(C)[nH]c(N=Nc2ccccc2)c1C | -77.5 | 46.6 | 86.7* | -17.2 | 2.4 | 8.7
COc1ccc2[nH]c3c(=S)nc[nH]c3c2c1 | -76.1 | 23.0 | 99.3* | 12.3 | 1.3 | -0.1
COc1ccccc1C(=O)NC(=O)Cn1nc(C)c([N+](=O)[O-])c1C | nt | -1.8 | -2.6 | -0.7 | 26.1 | -2.5
COCC(C)NS(=O)(=O)c1ccccc1 (stereo not drawn) | 24.9 | 2.5 | -6.1 | 0.5 | 28.2 | -1.1
Cc1ccc(C2/C(=C(/O)c3cnn(-c4ccccc4)c3C)C(=O)C(=O)N2CCN2CCOCC2)o1 (stereo not drawn) | 29.9 | -7.2 | nt | -4.4 | 14.8 | -7.6
COc1ccc(/C=C(\C#N)C(=O)NC(C)c2ccccc2)cc1O (stereo not drawn) | 31.0 | 9.0 | 86.9* | -6.1 | 10.4 | 3.3
